From ChEMBL document CHEMBL5357044, “Discovery of a dual-acting inhibitor of interleukin-1β and STATs for the treatment of inflammatory bowel disease” (RSC Med Chem, 2024)
Activity calls are given as the source filed them. The calls are words filed in the database; no cut-off is given here.

How the values were obtained:
[1] = molecular target: NACHT, LRR and PYD domains-containing protein 3 (Mus musculus) (UniProt Q8R4B8); experiment: Inhibition of NLRP3 inflammasome activation in mouse BMDM cells assessed as reduction in LPS-stimulated IL-1beta level at 50 to 200 nM pretreated for 1 hr followed by imiquimod treatment for 2 hrs by ELISA; assay type: cell-based; conditions: dose 50-200 nM, time 3.0 hrs
Procedure, shortened: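 Bone-marrow macrophages in RPMI 1640/10% FBS/M-CSF. LPS priming at 0.5 μg mL−1 for 3 h, compound 1 h. NLRP3 then triggered by nigericin 10 μM for 0.5 h or imiquimod 900 μM for 2 h. Supernatant IL-1β by ELISA.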

[2] = molecular target: T1, Signal transducer and activator of transcription 1 (Mus musculus) (UniProt P42225); experiment: Inhibition of STAT1 expression in LPS-treated mouse J774.A1 cells assessed as reduction in STAT1 phosphorylation at 50 to 200 nM treated for 1 hr by Western blot analysis; assay type: cell-based; conditions: dose 50-200 nM
T1 sequence (whole entry): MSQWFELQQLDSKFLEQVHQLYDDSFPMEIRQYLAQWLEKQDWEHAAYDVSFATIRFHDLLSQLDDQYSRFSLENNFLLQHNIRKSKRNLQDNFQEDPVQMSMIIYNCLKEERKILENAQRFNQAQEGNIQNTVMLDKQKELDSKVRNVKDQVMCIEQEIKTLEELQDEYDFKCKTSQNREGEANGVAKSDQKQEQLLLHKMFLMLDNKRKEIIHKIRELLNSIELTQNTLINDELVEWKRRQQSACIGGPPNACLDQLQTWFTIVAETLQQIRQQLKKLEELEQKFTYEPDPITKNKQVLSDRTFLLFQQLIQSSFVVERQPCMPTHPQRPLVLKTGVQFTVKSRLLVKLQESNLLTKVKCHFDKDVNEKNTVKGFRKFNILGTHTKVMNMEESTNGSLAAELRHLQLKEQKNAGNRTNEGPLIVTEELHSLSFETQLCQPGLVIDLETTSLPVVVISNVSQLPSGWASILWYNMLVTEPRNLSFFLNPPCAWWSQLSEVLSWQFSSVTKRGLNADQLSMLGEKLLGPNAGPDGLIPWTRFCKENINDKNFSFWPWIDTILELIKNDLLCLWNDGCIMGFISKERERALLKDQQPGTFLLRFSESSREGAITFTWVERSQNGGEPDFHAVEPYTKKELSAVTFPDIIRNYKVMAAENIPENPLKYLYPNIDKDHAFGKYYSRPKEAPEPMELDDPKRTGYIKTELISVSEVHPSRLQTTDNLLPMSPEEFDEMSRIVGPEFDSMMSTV
Procedure, shortened: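 J774A.1 cells pretreated with LPS and compound, lysed in RIPA. pSTAT1, STAT1, pSTAT3, STAT3, pSTAT5 and STAT5 detected by SDS-PAGE western blot with ECL.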

Colon = experiment: Anti-colitis activity against DSS-induced ulcerative colitis mouse model assessed as increase in goblet cells in colon tissue at 0.2 to 0.6 mg/kg, ip treated every 72 hrs for 9 days by H and E staining based analysis; assay type: functional, organism-based; conditions: dose 0.2-0.6 mg/kg, time 9.0 day
Procedure, shortened: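 Colons were taken on day 9 from 2.5% DSS-fed mice (DSS days 1–7). Dosing was i.p. 0.2 or 0.6 mg kg−1 in 50% PEG300 on days 2, 5, 8. H&E-stained sections imaged at ×20 and scored for inflammatory infiltration, goblet cell depletion and crypt loss.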

NACHT, LRR and PYD domains-containing protein 3 (Mus musculus), sequence (Q8R4B8 whole entry, the tested form may be a part): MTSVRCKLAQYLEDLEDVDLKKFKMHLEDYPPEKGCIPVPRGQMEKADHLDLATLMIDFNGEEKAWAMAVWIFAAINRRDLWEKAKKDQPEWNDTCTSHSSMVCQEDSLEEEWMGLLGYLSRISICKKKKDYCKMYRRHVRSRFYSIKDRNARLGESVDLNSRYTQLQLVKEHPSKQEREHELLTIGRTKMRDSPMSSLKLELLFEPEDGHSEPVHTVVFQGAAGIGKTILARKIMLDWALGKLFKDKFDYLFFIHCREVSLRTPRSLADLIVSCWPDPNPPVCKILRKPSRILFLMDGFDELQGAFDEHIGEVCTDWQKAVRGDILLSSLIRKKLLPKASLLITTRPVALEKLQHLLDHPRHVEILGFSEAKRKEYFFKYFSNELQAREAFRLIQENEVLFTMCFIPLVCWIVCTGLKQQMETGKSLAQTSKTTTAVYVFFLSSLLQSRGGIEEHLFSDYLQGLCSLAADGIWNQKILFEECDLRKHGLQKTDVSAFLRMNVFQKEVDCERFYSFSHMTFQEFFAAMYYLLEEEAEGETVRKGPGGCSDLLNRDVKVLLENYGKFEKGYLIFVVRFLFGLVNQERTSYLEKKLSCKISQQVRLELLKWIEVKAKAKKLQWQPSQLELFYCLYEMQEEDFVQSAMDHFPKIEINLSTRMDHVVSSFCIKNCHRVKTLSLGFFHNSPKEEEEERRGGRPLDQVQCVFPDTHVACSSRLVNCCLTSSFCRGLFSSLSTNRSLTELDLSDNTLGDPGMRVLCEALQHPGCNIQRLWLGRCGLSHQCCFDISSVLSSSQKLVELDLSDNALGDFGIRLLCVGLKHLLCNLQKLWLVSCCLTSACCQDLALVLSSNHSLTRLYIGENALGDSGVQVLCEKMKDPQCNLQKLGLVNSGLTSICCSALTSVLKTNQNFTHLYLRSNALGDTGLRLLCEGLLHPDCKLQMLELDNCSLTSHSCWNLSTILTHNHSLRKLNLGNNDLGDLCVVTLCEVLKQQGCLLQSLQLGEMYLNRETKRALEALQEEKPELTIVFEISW

inhibition [1]: Active
inhibition [2]: Active
Structure (SMILES): Cc1cc(/C=C/C(=O)c2ccc(C(=O)N[C@@H](Cc3ccccc3)C(=O)N[C@@H](CC(C)C)B(O)O)cc2)cc(C)c1O
Activity (Colon): Active
